We go through 15 compounds from ChEMBL document CHEMBL1158785, “Polyoxygenated steroids from the gorgonian Isis hippuris” (J Nat Prod, 2005).

The structures appear in SMILES notation. Converted amounts (≈) assume the structure as drawn.

The test system of assay [1] is MCF7. Kind of assay: Cytotoxicity against human MCF7 cells after 3 days by MTT assay. Format: functional, cell-based. Particulars: MCF7, 72 h. The essentials:
(§1)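 Freshly trypsinized cells seeded at 5000-10 000 per well, compounds added from DMSO-diluted stock; 3 days culture. Attached cells then given MTT (0.5 mg/mL, 1 h), formazan dissolved in DMSO, absorbance read at 550 nm. IC50 taken as concentration reducing cell growth by 50%.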
Background: Tetrazolium assays rely on reduction of a dye to a coloured formazan, in cell work by metabolically active cells.

For assay [2], the system named is MDA-MB-231. The assay is described as follows: Cytotoxicity against human MDA-MB-231 cells after 3 days by MTT assay. The class given is functional, cell-based. As to conditions: MDA-MB-231, 72 h. The method, boiled down: as §1
For assay [3], the system named is HepG2. Kind of assay: Cytotoxicity against human HepG2 cells after 3 days by MTT assay. The class given is functional, cell-based. Particulars: HepG2, 72 h. The method, boiled down: as §1
Assay [4] in a line: Cytotoxicity against human Hep3B cells after 3 days by MTT assay. Format: functional, cell-based, Hep 3B2. Particulars: 72 h. The method, boiled down: as §1

For `CC(=O)O[C@H]1C[C@@H]2CC[C@@H]3[C@H]([C@@H](O)C[C@@]4(C)[C@H]3C[C@@H]3O[C@]5(C[C@H](C)C(C)(C)O5)[C@](C)(O)[C@@H]34)[C@@]2(C)C[C@H]1O`, the half-inhibitory concentration (IC50) (as a rule, the midpoint of a concentration-inhibition curve) in assay [1] turned out to be 2.41 µg/mL (≈ 4.63 µM); in assay [2], 0.74 µg/mL (≈ 1.42 µM); in assay [3], 2.06 µg/mL (≈ 3.96 µM); in assay [4] it was 1.46 µg/mL (≈ 2.8 µM).

As for `C[C@H]1C[C@]2(O[C@H]3C[C@H]4[C@@H]5CC[C@H]6C[C@H](O)[C@H](O)C[C@]6(C)[C@H]5[C@@H](O)C[C@]4(C)[C@H]3[C@@]2(C)O)OC1(C)C`, the IC50 in assay [1] stood at 0.59 µg/mL (≈ 1.23 µM); in assay [2] it was 0.75 µg/mL (≈ 1.57 µM); in assay [3], 0.62 µg/mL (≈ 1.3 µM); in assay [4], 0.77 µg/mL (≈ 1.61 µM).

As to `CC(=O)O[C@@H]1CC[C@@]2(C)[C@@H](CC[C@@H]3[C@@H]2[C@@H](O)C[C@]24[C@H](O)O[C@]5(C)[C@H]2[C@H](C[C@@H]34)O[C@]52C[C@H](C)C(C)(C)O2)C1` [HIPPURISTANOHEMIACETAL], the IC50 is 12.7 µg/mL (≈ 24.5 µM) in assay [1], over 20 µg/mL in assay [2] and over 20 µg/mL in assay [3].

As to `CC(=O)O[C@@H]1CC[C@@]2(C)[C@@H](CC[C@@H]3[C@@H]2[C@@H](O)C[C@]24C(=O)O[C@]5(C)[C@H]2[C@H](C[C@@H]34)O[C@]52C[C@H](C)C(C)(C)O2)C1`, the concentration for half-maximal inhibition (IC50) in assay [1], in assay [2] and in assay [3] was over 20 µg/mL throughout.

With `CC(=O)O[C@@H]1C[C@@]2(C)[C@@H](CC[C@@H]3[C@@H]2[C@@H](O)C[C@@]2(C)[C@H]3C[C@@H]3O[C@@]4(C[C@H](C)C(C)(C)O4)[C@](C)(O)[C@@H]32)C[C@@H]1O`, the IC50 in assay [1] is 0.53 µg/mL (≈ 1.02 µM); in assay [2], 0.41 µg/mL (≈ 0.787 µM); in assay [3], 0.56 µg/mL (≈ 1.08 µM); in assay [4], 0.1 µg/mL (≈ 0.192 µM).

On to `CC(=O)O[C@H]1C[C@@H]2CC[C@@H]3[C@H]([C@@H](O)C[C@@]4(C)[C@H]3C[C@@H]3O[C@@]5(C[C@H](C)C(C)(C)O5)[C@](C)(O)[C@@H]34)[C@@]2(C)C[C@H]1O`, for which the half-maximal inhibitory concentration (IC50) is 1.07 µg/mL (≈ 2.05 µM) in assay [1], 0.21 µg/mL (≈ 0.403 µM) in assay [2], 0.72 µg/mL (≈ 1.38 µM) in assay [3] and 0.46 µg/mL (≈ 0.883 µM) in assay [4].

For `C[C@H]1C[C@]2(O[C@H]3C[C@H]4[C@@H]5CC[C@H]6C[C@H](O)CC[C@]6(C)[C@H]5[C@@H](O)C[C@@]45C(=O)O[C@]2(C)[C@@H]35)OC1(C)C`, the IC50 in assay [1], in assay [2] and in assay [3] was over 20 µg/mL throughout.

Consider `C[C@H]1C[C@]2(O[C@H]3C[C@H]4[C@@H]5CC[C@H]6C[C@H](O)[C@H](O)C[C@]6(C)[C@H]5[C@@H](O)C[C@@]45C(=O)O[C@]2(C)[C@@H]35)OC1(C)C`, for which the IC50 in assay [1] is over 30 µg/mL; in assay [2], over 30 µg/mL; in assay [3] it was over 30 µg/mL; in assay [4] it was 23.8 µg/mL (≈ 48.6 µM).

As to `CC(=O)O[C@H]1C[C@@H]2CC[C@@H]3[C@H]([C@@H](O)C[C@]45[C@H](O)O[C@]6(C)[C@H]4[C@H](C[C@@H]35)O[C@]63C[C@H](C)C(C)(C)O3)[C@@]2(C)C[C@H]1OC(C)=O`, the IC50 in assay [1] was 11.4 µg/mL (≈ 19.7 µM); in assay [2] it was over 20 µg/mL; in assay [3] it was over 20 µg/mL.

Turning to `CC(=O)O[C@H]1C[C@@H]2CC[C@@H]3[C@H]([C@@H](O)C[C@]45C(=O)O[C@]6(C)[C@H]4[C@H](C[C@@H]35)O[C@]63C[C@H](C)C(C)(C)O3)[C@@]2(C)C[C@H]1OC(C)=O`, the results for the 50% inhibitory concentration (IC50) in assay [1], in assay [2] and in assay [3] were 19.6 µg/mL (≈ 34.1 µM), over 20 µg/mL and over 20 µg/mL, respectively.

Regarding `CC(=O)O[C@@H]1CC[C@@]2(C)[C@@H](CC[C@@H]3[C@@H]2[C@@H]2C[C@]45[C@H](O2)O[C@]2(C)[C@H]4[C@H](C[C@@H]35)O[C@]23C[C@H](C)C(C)(C)O3)C1`, the half-inhibitory concentration (IC50) in assay [1], in assay [2] and in assay [3] was over 20 µg/mL in each case.

For the compound `CC(=O)O[C@@H]1C[C@@]2(C)[C@@H](CC[C@@H]3[C@@H]2[C@@H](O)C[C@@]2(C)[C@H]3C[C@@H]3O[C@]4(C[C@H](C)C(C)(C)O4)[C@](C)(O)[C@@H]32)C[C@@H]1O` [EPIHIPPURIN 1], the IC50 in assay [1] came out at 4.54 µg/mL (≈ 8.72 µM); in assay [2] it was 2.64 µg/mL (≈ 5.07 µM); in assay [3] it was 4.64 µg/mL (≈ 8.91 µM); in assay [4] it was 0.68 µg/mL (≈ 1.31 µM).

As for `CC(=O)O[C@@H]1C[C@@]2(C)[C@@H](CC[C@@H]3[C@@H]2[C@@H](O)C[C@]24C(=O)O[C@]5(C)[C@H]2[C@H](C[C@@H]34)O[C@]52C[C@H](C)C(C)(C)O2)C[C@@H]1O`, the IC50 in assay [1] was over 30 µg/mL; in assay [2] it was over 30 µg/mL; in assay [3], 27.6 µg/mL (≈ 51.8 µM); in assay [4], over 30 µg/mL.

`CC(=O)O[C@H]1C[C@@H]2CC[C@@H]3[C@H]([C@@H]4C[C@]56[C@H](O4)O[C@]4(C)[C@H]5[C@H](C[C@@H]36)O[C@]43C[C@H](C)C(C)(C)O3)[C@@]2(C)C[C@H]1OC(C)=O`: the IC50 in assay [1], in assay [2] and in assay [3] was over 20 µg/mL each time.

As for `C[C@H]1C[C@]2(O[C@H]3C[C@H]4[C@@H]5CC[C@H]6C[C@H](O)CC[C@]6(C)[C@H]5[C@@H](O)C[C@]4(C)[C@H]3[C@@]2(C)O)OC1(C)C` [EPIHIPPURISTANOL], the half-inhibitory concentration (IC50) in assay [1] is 0.2 µg/mL (≈ 0.432 µM); in assay [2], 0.13 µg/mL (≈ 0.281 µM); in assay [3] it was 0.08 µg/mL (≈ 0.173 µM); in assay [4], 0.1 µg/mL (≈ 0.216 µM).
